Screening results (PubChem)
Sampled rows, rich in hits. Any-hit rate of the full collection: about 2%.
PAD4 FP inh: human PAD4 inhibitors, primary screen, biochemical, fluorescence polarization, 1536-well format; Protein-arginine deiminase type-4 (Homo sapiens), Q9UM07; recombinant PAD4, RCA probe fluorescence polarization; inhibition, % at 6.36 µM; hit rate 0.41% among 330,000; AID 485272, 2010;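 active means percent inhibition above a cutoff equal to the mean of all tested compounds plus 3 SD, cut at about 15% in these data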;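 further: 0% = PAD4 with RCA probe and DMSO and 100% = probe without PAD4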
Target sequence (Q9UM07 whole entry, looked up): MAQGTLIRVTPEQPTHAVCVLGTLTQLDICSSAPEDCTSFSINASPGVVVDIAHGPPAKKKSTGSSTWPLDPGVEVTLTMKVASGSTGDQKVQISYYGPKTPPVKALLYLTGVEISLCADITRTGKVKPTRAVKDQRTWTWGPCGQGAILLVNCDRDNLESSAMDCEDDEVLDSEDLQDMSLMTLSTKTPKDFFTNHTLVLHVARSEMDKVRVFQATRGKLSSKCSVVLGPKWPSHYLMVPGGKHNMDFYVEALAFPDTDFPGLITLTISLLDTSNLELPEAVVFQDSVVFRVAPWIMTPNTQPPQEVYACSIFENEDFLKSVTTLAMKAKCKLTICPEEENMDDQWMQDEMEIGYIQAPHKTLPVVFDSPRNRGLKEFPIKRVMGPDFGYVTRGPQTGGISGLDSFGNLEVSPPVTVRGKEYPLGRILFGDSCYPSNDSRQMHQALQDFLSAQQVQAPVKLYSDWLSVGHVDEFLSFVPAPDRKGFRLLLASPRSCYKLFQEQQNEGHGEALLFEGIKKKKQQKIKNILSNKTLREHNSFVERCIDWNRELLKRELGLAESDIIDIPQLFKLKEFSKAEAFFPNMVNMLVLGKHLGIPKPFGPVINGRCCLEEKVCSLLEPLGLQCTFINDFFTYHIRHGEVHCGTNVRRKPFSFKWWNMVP
HTRA1 inhibitor: HTRA1 serine protease inhibitors, primary screen, biochemical, fluorescence polarization, HTS; Q92743; recombinant HTRA1, FP-rhodamine activity-based probe; inhibition, % at 5.96 µM; hit rate 0.5% among 340,000; AID 504803, 2011; in the data active means inhibition above about 36%;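 further: 0% = enzyme with DMSO and 100% = wells lacking enzyme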
ABHD4 inh: ABHD4 inhibitors, primary screen, biochemical, fluorescence polarization, mouse. inhibition, % at 8.92 µM. hit rate 0.54% among 370,000. purified mABHD4, FP-Rh probe fluorescence polarization. (Lyso)-N-acylphosphatidylethanolamine lipase (Mus musculus), Q8VD66;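 active means inhibition exceeding the mean over every tested compound plus 3 SD, cut at about 30% in these data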;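 further: 0% = plate median of compound wells and 100% = S159A mutant with DMSO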
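Assay system: mABHD4 protein; medium: HEPES pH 7.0, NaCl, Pluronic buffer; dosing: 8.92 µM, single dose; schedule: 45 min + 60 min at 25 °C; signal: FP readout, ex 525 nm / em 598 nm; read-out: normalized percent inhibition of probe labeling; repeats: single replicate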
SIAE inh: human SIAE inhibitors, primary screen, biochemical, fluorescence polarization, FP-Rh probe, 1536-well HTS. SIAE FP-Rh probe binding. Sialate O-acetylesterase (Homo sapiens), Q9HAT2. inhibition, % at 9.66 µM. hit rate 0.69% among 370,000;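 active means inhibition above a cutoff: mean of compounds within the control limits plus 3 SD of those, cut at about 17% in these data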;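 further: 0% = plate median of compound wells and 100% = probe without SIAE protein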
TDP2 inh: human TDP2 enzyme inhibitors, primary screen, biochemical, epi absorbance, recombinant enzyme. Tyrosyl-DNA phosphodiesterase 2 (Homo sapiens), O95551. T5PNP hydrolysis, p-nitrophenol absorbance 415 nm. inhibition, % at 12.8 µM. hit rate 0.34% among 370,000;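 active means inhibition above the mean of all tested compounds plus 3 SD, set per campaign, cut at about 25% in these data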;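 further: 0% = DMSO with enzyme and 100% = buffer with substrate but no TDP2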
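Test system: Human TDP2 enzyme | Reagent: 5 mM T5PNP | Compound dosing: 12.8 µM single point, 1% DMSO | Incubation: Enzyme reaction with compound for 2 h at 37 °C | Technique: p-Nitrophenol epi absorbance | Read-out: % inhibition relative to enzyme-containing and enzyme-free wells | Benchmarks: High control without enzyme, low control DMSO plus TDP2 | Replicates: Singlicate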
TCR-CD3 inh: inhibitors of human TCR-CD3 interaction, primary screen, biochemical, fluorescence, TAMRA-labeled TCR probe; T-cell receptor (TCR); inhibition, % at 9.4 µM; hit rate 0.37% among 360,000; AID 651800, 2012; in the data active means inhibition above about 19%;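 further: recombinant mutant TCR 2C K166C tagged with TAMRA read by polarization; 0% = receptor in buffer alone and 100% = receptor with positive control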
SIAE inh conf: human SIAE inhibitors, retest, confirmation, biochemical, fluorescence polarization, FP-Rh probe, triplicate; shares compounds with SIAE inh; SIAE FP-Rh activity-based probe; inhibition, % at 9.66 µM; hit rate 13% among 2,300;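 active means mean inhibition of the replicates above the hit cutoff set in the primary screen, cut at about 17% in these data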;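 further: 0% = SIAE with DMSO and probe and 100% = probe without SIAE; inhibitors lower polarization as more probe stays unbound to SIAE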
An asterisk follows results filed as active; . = no result given.

SMILES	PAD4 FP inh	HTRA1 inhibitor	ABHD4 inh	SIAE inh	TDP2 inh	TCR-CD3 inh	SIAE inh conf
COc1ccc2c(c1)CCc1sc(NC(=O)c3ccc(C)cc3)nc1-2	1	-9	10	18*	0	4	1
O=C(Cn1nnc2ccccc21)OCC(=O)c1ccccc1	2	0	0	19*	8	2	-3
CC1CCCCC12NC(=O)N(Cc1cc(=O)n3ccsc3n1)C2=O (centres undefined)	1	-10	7	8	10	-8	.
Cc1nonc1NC(=O)CSc1nnnn1-c1ccccc1	2	12	-6	15	-10	2	.
Cc1cc(C)cc(C(=O)NC(CC(N)=O)c2ccc(N3CCN(c4ccccc4)CC3)c([N+](=O)[O-])c2)c1 (centres undefined)	-4	-2	-3	21*	7	-4	6
O=C(COC(=O)c1cccc(F)c1)Nc1ccc(Cl)cn1	-1	3	-5	3	-6	-6	.
CC[C@]12c3[nH]c4cc(-c5ccco5)ccc4c3CCN1C(=O)[C@@H](CC(=O)NCC13CC4CC(CC(C4)C1)C3)C[C@@H]2C(=O)N1CCN(C(=O)c2ccco2)CC1	-1	-9	22	18*	0	-7	0
COc1ccc(C(=O)NNC(=S)NC(=O)c2ccc(OC)cc2)cc1	-1	4	3	5	0	11	.
O=C(Nc1cc(F)ccc1F)C1CCCN1S(=O)(=O)c1cccc2nsnc12 (centres undefined)	-6	4	-2	3	23	1	.
O=C(O)[C@@H]1CCCN1C(=O)c1ccccc1N1C(=O)[C@@H]2Cc3c([nH]c4ccccc34)C(c3cccc(Cl)c3)N2C1=O (some centres undefined)	4	-13	-24	44*	-2	15	-11
O=S1(=O)c2ccc(N3CC[C@H](O)C3)cc2OCCCN1C1CC1	.	.	2	15	-2	.	.
O=C(N/N=C/c1ccc([N+](=O)[O-])cc1)c1cccs1	-1	.	0	-6	-21	-4	.
COc1ccc(-c2cc(-c3c(O)c(OC)c4occc4c3OC)[nH]n2)cc1	0	13	10	22*	-11	-1	12
NC(=S)Nc1ccc(F)cc1F	-6	2	3	22*	3	4	2
CC(=O)/C=C(\C)N=Nc1c(O)[nH]c2ccccc12	-2	1	-4	8	-13	-3	.
O=C(CNS(=O)(=O)c1ccccc1)N1CCc2ccccc2C1	-4	2	2	4	8	8	.
Cc1ccc(NC(=O)CCNC(=O)c2ccccc2Cl)cc1S(=O)(=O)N1CCOCC1	5	4	-8	-2	-3	3	.
CS(=O)(=O)N(Cc1ccc(C(=O)NCCSCc2ccco2)cc1)c1ccccc1	2	-6	1	18*	6	9	-3
Cc1cccc(OCC(=O)O/N=C(\N)c2ccccn2)c1C	-1	-8	-8	31*	2	0	-7
CCc1ccc(OCc2ccc(C(=O)OC)o2)cc1	1	-1	-11	-3	-20	-6	.
CC(=O)NC(c1ccco1)c1cc(Cl)c2cccnc2c1O (centres undefined)	.	.	18	18*	1	-3	7
O=C(N/N=C/c1ccc(O)cc1O)c1ccc(NC(=O)C2CCCCC2)cc1	-3	-18	12	26*	-5	12	3
COc1ccc(S(=O)(=O)N2CCN(C(=O)CN3C(=O)NC(C)(c4ccc5ccccc5c4)C3=O)CC2)cc1 (centres undefined)	-2	-8	3	17*	5	2	1
COc1ccc(NC(=O)Nc2nc(C(N)Cc3ccc(C(F)(F)F)cc3)cs2)cc1 (centres undefined)	.	.	26	29*	-9	-6	16
CC(C)C1Oc2ccccc2N(CC(=O)N2CCOCC2)C1=O (centres undefined)	-1	12	2	27*	6	1	-5
SMILES	PAD4 FP inh	HTRA1 inhibitor	ABHD4 inh	SIAE inh	TDP2 inh	TCR-CD3 inh	SIAE inh conf
COc1ccccc1NC(=S)NCCN1CCOCC1	-5	-3	-2	17*	9	-5	3
CC(C)(C)C(=O)OC12CCCN(C1)/C(=C/c1ccc(Cl)cc1)C2 (centres undefined)	.	.	3	6	6	.	.
COC(=O)C[C@@H]1CC[C@H]2[C@@H](COc3ccc(NC(=O)c4ccc(Cl)cc4)cc3C(=O)N2C)O1	.	.	-8	-3	5	.	.
COC(=O)COc1ccc(-c2nn(C)c(=O)c3ccccc23)cc1	-3	3	-3	20*	-5	0	2
CN(C)NC(=S)NC(=O)C12CC3CC(CC(C3)C1)C2	1	-2	-6	0	-5	5	.
O=C(O)[C@H]1CCCN1C(=O)c1ccccc1N1C(=O)[C@@H]2Cc3c([nH]c4ccccc34)C(c3cccc(Cl)c3)N2C1=O (some centres undefined)	2	-10	-31	-50	-8	-3	.
COc1ccc(NC(=O)Nc2ccc3c(c2)N(C)C(=O)CS3)cc1Cl	-1	1	10	27*	-2	-2	-3
Cc1ccc(-c2ccc(C3C(C#N)=C(N)Oc4n[nH]c(C)c43)o2)cc1 (centres undefined)	-10	4	12	13	9	0	.
Cc1cc(C)c2c(c1)/C(=N/NC(=S)Nc1ccc(F)cc1)CCC2	-2	3	12	20*	8	6	4
COc1ccccc1NC(=O)CSc1nc(N)c(-c2ccccc2)c(=O)[nH]1	-6	-3	7	9	-5	-5	.
COc1ccc(C(=O)NN=C2CCCC2)cc1	-4	3	0	20*	-2	0	-5
Nc1nc(C(F)(F)F)cc(=O)[nH]1	-2	5	-1	21*	-12	0	-2
Cc1cccc(NC(=O)CNC(=O)CCNC(=O)c2ccc(C(C)(C)C)cc2)c1C	0	-2	-2	9	-6	3	.
CN1CCN(C2=C(NS(=O)(=O)c3cccs3)C(=O)c3ccccc3C2=O)CC1	-14	1	3	-3	20	1	.
CCOc1ccc(NC(=O)Nc2ccc3c(c2)N(C)C(=O)CS3)cc1	-3	-4	2	18*	-7	1	-1
Cc1cc(C)cc(NC(=O)CSc2nnc(CN3CCOCC3)n2C)c1	0	5	-2	2	4	-1	.
